In data set [1] the test system is Quadruplex DNA. Kind of data set: Stabilization of G-quadruplex h-TELO 5-FAM-TTGGGTTAGGGTTAGGGTTAGGGA-TAMRA-3 (unknown origin) assessed as change in melting temperature at 1 uM incubated for 1 hr in dark condition by FRET-based melting assay. The class given is nucleic-acid assay. The method, boiled down:
(§1)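 FRET melting of dual-fluorophore-tagged oligonucleotides (200 nM) in 60 mM potassium cacodylate buffer, pH 7.4, with ligand at 1 μM; ΔTm taken against the ligand-free oligonucleotide Tm as control.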

Data set [2] has as its system Quadruplex DNA. Description: Stabilization of calf thymus […] ds DNA 5-FAM-CAATCGGATCGAATTCGATCCGATTG-TAMRA-3 assessed as change in melting temperature at 1 uM incubated for 1 hr in dark condition by FRET-based melting assay. As to conditions: Bos taurus. The class given is nucleic-acid assay. Put shortly: as §1
Data set [3] concerns Quadruplex DNA. Kind of data set: Stabilization of G-quadruplex c-KIT1 5-FAM-GGGAGGGCGCTGGGAGGAGGG-TAMRA-3 (unknown origin) assessed as change in melting temperature at 5 uM incubated for 1 hr in dark condition by FRET-based melting assay. The format is nucleic-acid assay. Put shortly: (§2)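 FRET melting of dual-fluorophore (FAM/TAMRA) tagged G-quadruplex (200 nM) in 60 mM potassium cacodylate, pH 7.4. The screen used 1 μM ligand; dose series used 1, 3, 5, 7 and 10 μM. ΔTm was taken against the Tm of the same oligonucleotide without ligand.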

Data set [4] concerns Quadruplex DNA. Description: Stabilization of G-quadruplex c-KIT1 5-FAM-GGGAGGGCGCTGGGAGGAGGG-TAMRA-3 (unknown origin) assessed as change in melting temperature at 10 uM incubated for 1 hr in dark condition by FRET-based melting assay. The class given is nucleic-acid assay. Put shortly: as §2
The test system of data set [5] is Quadruplex DNA. Kind of data set: Stabilization of G-quadruplex c-MYC 5-FAM-TGGGGAGGGTGGGGAGGGTGGGGAAGG-TAMRA- 3 (unknown origin) assessed as change in melting temperature at 10 uM incubated for 1 hr in dark condition by FRET-based melting assay. The format is nucleic-acid assay. The method, boiled down: as §2
Data set [6] has as its system Quadruplex DNA. Description: Stabilization of G-quadruplex c-KIT2 5-FAM-GGGCGGGCGCGAGGGAGGGG-TAMRA-3 (unknown origin) assessed as change in melting temperature at 10 uM incubated for 1 hr in dark condition by FRET-based melting assay. The class given is nucleic-acid assay. The method, boiled down:
as §2

The subject of data set [7] is Quadruplex DNA. Description: Binding affinity to excessive G-quadruplex c-KIT1 5-FAM-GGGAGGGCGCTGGGAGGAGGG-TAMRA-3 (unknown origin) assessed as fold increase in fluorescence intensity at 1 uM incubated for 1 hr in dark condition by fluorescence spectroscopy assay relative to VEGF. The class given is nucleic-acid assay. The method, boiled down: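 Ligand (1.0 μM) titrated to saturation with increasing G-quadruplex in 100 mM Tris-KCl buffer, pH 7.4. The value is the ratio of the c-KIT 1 fold change in fluorescence intensity to the fold change obtained with VEGF or c-KIT 2.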

The target in data set [8] is Quadruplex DNA. Kind of data set: Binding affinity to G-quadruplex c-KIT 2 5-FAM-GGGCGGGCGCGAGGGAGGGG-TAMRA-3 (unknown origin) assessed as dissociation constant by fluorescence spectroscopy assay. The format is nucleic-acid assay. The method, boiled down: (§3)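 Fluorimetric titration of ligand held at 1.0 μM with increasing concentrations of G4 or dsDNA until saturation. Change in ligand fluorescence intensity was fitted for Kd. Run in 100 mM Tris-KCl buffer, pH 7.4.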

Data set [9] concerns the target Quadruplex DNA. Kind of data set: Binding affinity to G-quadruplex BCL-2 5-FAM-AGGGGCGGGCGCGGGAGGAAGGGGGCGGGAGCGGGGCTG-TAMRA-3 (unknown origin) assessed as dissociation constant by fluorescence spectroscopy assay. The format is nucleic-acid assay. The method, boiled down:
as §3

The target in data set [10] is Quadruplex DNA. Kind of data set: Binding affinity to G-quadruplex c-KIT 2 5-FAM-GGGCGGGCGCGAGGGAGGGG-TAMRA-3 (unknown origin) assessed as dissociation constant by measuring thermogram by isothermal titration calorimetry (ITC) assay. The format is nucleic-acid assay. Put shortly:
(§4)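 ITC of ligand binding to folded G4 in 100 mM Tris-KCl buffer, pH 7.4. Kd and stoichiometry were obtained from the isothermal heat curve and binding isotherm.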
(ITC needs no label: the signal is the heat of the interaction.)

Data set [11] addresses Quadruplex DNA. Kind of data set: Binding affinity to G-quadruplex h-TELO 5-FAM-TTGGGTTAGGGTTAGGGTTAGGGA-TAMRA-3 (unknown origin) assessed as dissociation constant by measuring thermogram by isothermal titration calorimetry (ITC) assay. The class given is nucleic-acid assay. The method, boiled down: as §4
Data set [12] deals with K562. Description: Cytotoxicity against human c-KIT-positive K562 cells assessed as cell viability measured after 24 hrs by XTT formazan assay. The format is functional, cell-based. As to conditions: K562, 24 h. A general note: Formazan colour is commonly taken as a measure of viable cells.
Data set [13] is described as follows: Cytotoxicity against HEK293 cells assessed as cell viability measured after 24 hrs by XTT formazan assay. The class given is toxicity, cell-based. As to conditions: human.
For data set [14], the system named is K562. Description: Attenuation of proto-oncogene expression in human c-KIT-positive K562 cells assessed as reduction in c-MYC oncogene expression at 6 uM measured after 24 hrs by qRT-PCR analysis relative to control. The format is functional. The method, boiled down: (§5)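 K562 cells treated 24 h at two doses per ligand (3 and 6 μM, 5.5 and 11 μM; positive control 2 and 4 μM). c-KIT, c-MYC and BCL-2 mRNA measured by qRT-PCR and normalized to housekeeping gene 18s, relative to untreated control.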
(Quantitative PCR measures a nucleic acid by following its amplification.)

Data set [15] deals with K562. Kind of data set: Attenuation of proto-oncogene expression in human c-KIT-positive K562 cells assessed as reduction in BCL-2 oncogene expression at 6 uM measured after 24 hrs by qRT-PCR analysis relative to control. The class given is functional. Put shortly: as §5
Data set [16] is described as follows: Reduction of c-MYC oncogene expression in human K562 cells transfected with c-MYC plasmid construct assessed as reduction in luciferase expression at 3 uM measured after 36 hrs by luciferase reporter assay. The class given is functional. Put shortly: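 Promoter luciferase reporter: K562 cells transfected with a c-MYC promoter G4-containing luciferase-expressing plasmid, then ligand-treated at two doses each (3 and 6 μM, or 5.5 and 11 μM); read-out as relative luciferase expression, reported as percent reduction.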

Data set [17] has as its system K562. Kind of data set: Induction of cell cycle arrest in human K562 cells assessed as accumulation at G0/G1 phase at 3 uM incubated for 24 hrs by propidium iodide based assay. The format is functional. Put shortly:
(§6)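 K562 cells were treated with ligand (3 and 6 μM or 5.5 and 11 μM) and stained with propidium iodide. The fraction of cells in each cell-cycle phase was determined by flow cytometry.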

In data set [18] the test system is K562. Description: Induction of cell cycle arrest in human K562 cells assessed as accumulation at G0/G1 phase at 6 uM incubated for 24 hrs by propidium iodide based assay. The class given is functional. The method, boiled down:
as §6

In data set [19] the test system is K562. Kind of data set: Induction of apoptosis in human K562 cells assessed as cell death at 3 uM incubated for 24 hrs by FITC-Annexin V and PI based flow cytometry relative to control. The format is functional. Put shortly:
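K562 cells after ligand treatment dual-stained with annexin V and propidium iodide. Apoptotic cell populations (early and late) scored by flow cytometry dot plot analysis.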

Molecules are shown by their SMILES.

One may read the ΔTm as the shift of the melting midpoint relative to a reference. For orientation: Kd means a measure of binding affinity in units of concentration. In general, IC50 refers to the concentration at which inhibition is half-maximal. As a reminder, the inhibition is how much of the control response was suppressed.

For the compound `CN(C)CCCNC(=O)c1ccc(-n2cc(-c3ccc4[nH]c5ccccc5c4c3)nn2)cc1`, the ΔTm came out at 4.5 °C in the data set on Quadruplex DNA [1]; 0.7 °C in the data set on Quadruplex DNA [2]; 25.5 °C in the data set on Quadruplex DNA [3]; 26.5 °C in the data set with Quadruplex DNA [4]; 17.3 °C in the data set on Quadruplex DNA [5]; 18.1 °C with Quadruplex DNA [6]. In the data set with Quadruplex DNA [7], the fold change (FC) was 2.8. The dissociation constant (Kd) at Quadruplex DNA [8] is 2.8 µM; on Quadruplex DNA [9] it was 4.8 µM; on Quadruplex DNA [10], 20.9 µM; on Quadruplex DNA [11], 17.4 µM. In addition, the IC50 in the data set with K562 [12] amounted to 6.2 µM. The IC50 at 24 h in data set [13] was more than 50 µM. The inhibition at 6 µM in the data set on K562 [14] is 19%; in the data set with K562 [15], 39%. For the same compound, the inhibition at 3 µM in [16] stood at 6%. The Activity was 74.1% with K562 [17], 79.7% in the data set with K562 [18] and 35% in the data set with K562 [19].

The values are drawn from ChEMBL document CHEMBL5344453, “Selective Recognition of c-KIT 1 G-Quadruplex by Structural Tuning of Heteroaromatic Scaffolds and Side Chains” (ACS Med Chem Lett, 2024).
